Assay [1] has as its target T1, C-C chemokine receptor type 1 (Homo sapiens) (UniProt P32246).
T1 sequence (whole entry): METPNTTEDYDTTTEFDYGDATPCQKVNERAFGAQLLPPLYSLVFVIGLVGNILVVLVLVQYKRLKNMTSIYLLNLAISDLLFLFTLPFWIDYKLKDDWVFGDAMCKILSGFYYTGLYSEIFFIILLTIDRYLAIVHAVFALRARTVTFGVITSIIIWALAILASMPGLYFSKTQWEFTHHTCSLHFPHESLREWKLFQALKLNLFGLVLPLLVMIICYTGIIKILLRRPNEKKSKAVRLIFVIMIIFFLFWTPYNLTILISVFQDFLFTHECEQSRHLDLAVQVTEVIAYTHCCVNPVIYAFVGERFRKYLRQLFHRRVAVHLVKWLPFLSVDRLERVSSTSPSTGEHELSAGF
Briefly: Displacement of [125I]MIP1alpha from human CCR1 expressed in CHO cells at 10 uM. In kind it is cell-based.

For assay [2], the target named is C-C chemokine receptor type 2 (Homo sapiens) (UniProt P41597). Briefly: Displacement of [125I]MCP1 from human CCR2 expressed in CHO cells at 10 uM. It is filed as cell-based. A general note: Displacement assays read how much labelled ligand stays bound in the presence of the test substance.
C-C chemokine receptor type 2 (Homo sapiens), sequence (P41597 whole entry, looked up): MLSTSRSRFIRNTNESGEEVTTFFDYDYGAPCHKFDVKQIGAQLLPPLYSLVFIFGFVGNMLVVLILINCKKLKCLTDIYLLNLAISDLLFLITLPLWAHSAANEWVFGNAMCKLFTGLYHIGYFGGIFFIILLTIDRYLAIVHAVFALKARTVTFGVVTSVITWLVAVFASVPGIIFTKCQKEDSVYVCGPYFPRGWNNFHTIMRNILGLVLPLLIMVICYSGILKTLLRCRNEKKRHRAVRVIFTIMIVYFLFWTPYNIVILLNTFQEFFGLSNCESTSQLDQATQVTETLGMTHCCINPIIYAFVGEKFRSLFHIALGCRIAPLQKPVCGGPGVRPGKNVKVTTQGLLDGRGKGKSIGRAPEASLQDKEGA
Assay [3] addresses T2, C-C chemokine receptor type 4 (Homo sapiens) (UniProt P51679).
T2 sequence (whole entry): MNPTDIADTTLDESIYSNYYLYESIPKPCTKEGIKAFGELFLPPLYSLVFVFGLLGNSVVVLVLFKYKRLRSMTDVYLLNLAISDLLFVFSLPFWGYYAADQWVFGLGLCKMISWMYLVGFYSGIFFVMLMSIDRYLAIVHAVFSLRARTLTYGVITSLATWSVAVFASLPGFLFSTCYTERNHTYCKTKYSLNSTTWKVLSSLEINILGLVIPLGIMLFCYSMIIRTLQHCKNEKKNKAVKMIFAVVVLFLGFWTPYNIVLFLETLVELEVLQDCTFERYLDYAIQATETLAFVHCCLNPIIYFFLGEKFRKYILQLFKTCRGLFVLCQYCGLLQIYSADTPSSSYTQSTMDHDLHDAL
Briefly: Displacement of [125I]TARC from human CCR4 expressed in CHO cells at 10 uM. It is filed as cell-based.

In assay [4] the target is Interleukin-8 receptors, CXCR1/CXCR2 (Homo sapiens) (UniProt P25025+P25024). Briefly: Displacement of [125I]IL8 from human CXCR1/2 expressed in CHO cells at 10 uM. It is filed as cell-based.
Assay [5] addresses T3, CX3C chemokine receptor 1 (Homo sapiens) (UniProt P49238).
T3 sequence (whole entry): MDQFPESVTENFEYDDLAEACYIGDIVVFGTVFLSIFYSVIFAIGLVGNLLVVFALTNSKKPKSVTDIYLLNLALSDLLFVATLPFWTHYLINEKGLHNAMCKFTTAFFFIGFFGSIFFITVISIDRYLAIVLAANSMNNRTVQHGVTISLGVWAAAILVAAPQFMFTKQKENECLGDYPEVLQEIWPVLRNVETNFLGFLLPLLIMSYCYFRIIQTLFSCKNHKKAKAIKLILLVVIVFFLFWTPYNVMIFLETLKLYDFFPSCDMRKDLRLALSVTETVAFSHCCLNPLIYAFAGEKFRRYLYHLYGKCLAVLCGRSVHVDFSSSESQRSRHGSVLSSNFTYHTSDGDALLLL
Briefly: Displacement of [125I]fractalkine from human […] expressed in CHO cells at 10 uM. In kind it is cell-based.

Assay [6] concerns the target T4, C-X-C chemokine receptor type 3 (Homo sapiens, UniProt P49682).
T4 sequence (P49682 whole entry): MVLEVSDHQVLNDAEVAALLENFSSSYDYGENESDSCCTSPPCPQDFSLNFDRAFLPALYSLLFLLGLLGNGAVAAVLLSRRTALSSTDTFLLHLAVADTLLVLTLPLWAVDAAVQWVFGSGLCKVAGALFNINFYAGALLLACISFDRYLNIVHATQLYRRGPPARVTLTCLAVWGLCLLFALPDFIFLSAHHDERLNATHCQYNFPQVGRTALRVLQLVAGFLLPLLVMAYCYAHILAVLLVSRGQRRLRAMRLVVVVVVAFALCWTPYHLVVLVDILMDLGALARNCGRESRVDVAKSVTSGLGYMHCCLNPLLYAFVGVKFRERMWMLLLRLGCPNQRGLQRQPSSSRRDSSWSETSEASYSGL
Briefly: Antagonist activity at human CXCR3 expressed in CHO cells assessed as inhibition of ITAC-stimulated [35S]GTPgammaS binding pretreated 30 mins before ITAC challenge. It is filed as functional, cell-based. For orientation: Binding of GTPγS marks nucleotide exchange on a G protein.

Assay [7] deals with T5, Muscarinic acetylcholine receptor M1 (Homo sapiens, UniProt P11229).
T5 sequence (P11229 whole entry): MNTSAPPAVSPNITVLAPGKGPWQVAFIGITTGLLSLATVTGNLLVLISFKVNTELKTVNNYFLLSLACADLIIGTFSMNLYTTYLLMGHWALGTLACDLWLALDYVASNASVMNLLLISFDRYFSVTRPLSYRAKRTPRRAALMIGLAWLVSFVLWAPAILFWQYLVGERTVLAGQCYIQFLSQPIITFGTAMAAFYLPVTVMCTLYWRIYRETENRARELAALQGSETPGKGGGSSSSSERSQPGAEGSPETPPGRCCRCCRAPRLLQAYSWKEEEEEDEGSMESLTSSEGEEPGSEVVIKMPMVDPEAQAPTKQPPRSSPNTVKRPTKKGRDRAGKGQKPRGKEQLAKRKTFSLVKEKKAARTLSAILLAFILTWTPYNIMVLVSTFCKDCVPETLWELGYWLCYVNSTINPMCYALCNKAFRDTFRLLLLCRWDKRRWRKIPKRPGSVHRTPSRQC
Briefly: Binding affinity to human muscarinic M1 receptor.

Assay [8] addresses T6, Muscarinic acetylcholine receptor M2 (Homo sapiens, UniProt P08172).
T6 sequence (P08172 whole entry): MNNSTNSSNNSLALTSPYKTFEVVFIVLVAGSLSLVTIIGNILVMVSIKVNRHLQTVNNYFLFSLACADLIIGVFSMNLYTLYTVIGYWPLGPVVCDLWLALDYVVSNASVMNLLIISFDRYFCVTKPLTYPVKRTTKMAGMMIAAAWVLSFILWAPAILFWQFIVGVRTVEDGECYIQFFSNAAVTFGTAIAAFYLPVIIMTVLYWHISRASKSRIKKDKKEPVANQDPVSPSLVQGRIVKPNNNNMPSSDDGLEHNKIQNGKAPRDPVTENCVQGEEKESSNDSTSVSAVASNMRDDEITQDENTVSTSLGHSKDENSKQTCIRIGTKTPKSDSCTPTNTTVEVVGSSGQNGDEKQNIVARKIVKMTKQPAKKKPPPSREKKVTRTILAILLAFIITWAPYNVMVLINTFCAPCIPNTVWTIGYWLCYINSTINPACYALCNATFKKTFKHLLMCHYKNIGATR
Briefly: Binding affinity to human muscarinic M2 receptor.

Assay [9] deals with Muscarinic acetylcholine receptor M3 (Homo sapiens, UniProt P20309). Briefly: Binding affinity to human muscarinic M3 receptor.
Muscarinic acetylcholine receptor M3, sequence (P20309 whole entry): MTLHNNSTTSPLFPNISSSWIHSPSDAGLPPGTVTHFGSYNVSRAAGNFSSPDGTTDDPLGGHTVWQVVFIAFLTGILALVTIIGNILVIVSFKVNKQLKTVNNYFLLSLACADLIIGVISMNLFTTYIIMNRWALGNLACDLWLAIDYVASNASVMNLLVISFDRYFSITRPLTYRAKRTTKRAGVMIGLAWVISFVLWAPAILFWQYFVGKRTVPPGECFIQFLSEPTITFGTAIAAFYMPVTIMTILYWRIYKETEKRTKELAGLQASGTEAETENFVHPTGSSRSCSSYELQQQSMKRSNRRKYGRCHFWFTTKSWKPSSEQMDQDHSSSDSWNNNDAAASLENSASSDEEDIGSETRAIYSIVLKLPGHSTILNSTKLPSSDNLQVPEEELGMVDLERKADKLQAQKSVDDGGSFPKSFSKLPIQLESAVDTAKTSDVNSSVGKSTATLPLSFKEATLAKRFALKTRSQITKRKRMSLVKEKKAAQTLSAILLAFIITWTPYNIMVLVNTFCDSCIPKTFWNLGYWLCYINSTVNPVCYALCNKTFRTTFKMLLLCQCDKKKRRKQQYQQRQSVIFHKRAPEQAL
The subject of the next assay is PBMC. Briefly: Reduction of ITAC-induced migration in PHA/IL-2 activated human PBMC pretreated 10 mins before ITAC challenge after 3 hrs by fluorescent plate reader. It is filed as functional, cell-based. The essentials:
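Cells pre-incubated with compound for 10 min at 25 °C. 80,000 cells per well placed on the filter topside, in 6-fold replicates. Lower wells held 3 nM human ITAC. After 3 h at 37 °C, non-migrated cells were removed and migrated cells quantified by fluorescence plate reader.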

In assay [10] the target is T4, C-X-C chemokine receptor type 3. Briefly: Displacement of [125I]ITAC from CXCR3 in PHA/IL-2 activated human PBMC pretreated 30 mins before [125I]ITAC challenge after 1 hr by liquid scintillation counter. The gist of the method:
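Pre-incubated with compound for 30 min. 80 pM [125I]-ITAC (2000 Ci/mmol) added for 60 min at 4 °C. Harvested on polyethyleneimine-presoaked GF/B filters; radioactivity counted by liquid scintillation.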

Molecules are shown by their SMILES. pIC50: −log10 of the molar value.

The term inhibition denotes the percentage by which the read-out fell short of the control. The low end stands for a weak effect, the high end for a strong effect. On to `O=C1CCC(c2ccccc2)(C2CCN(Cc3ccc(Br)cc3)CC2)C(=O)N1` (stereo in doubt; (-)-1a) [listing 1 of 2 here], for which the inhibition in assay [1], in [2], in assay [3], in assay [4] and in [5] was < 25% throughout.

In general, pIC50 refers to −log10 of the IC50, conventionally taken in molar units. Take `O=C1CCC(c2ccccc2)(C2CCN(Cc3ccc(Br)cc3)CC2)C(=O)N1` (stereo in doubt; (-)-1a) [listing 2 of 2 here]: the pIC50 in assay [6] is 6.21; in [7], 5.02; in assay [8], < 5.00; in [9] it was < 5.00; in the assay with PBMC it was 6.16; in [10], 6.48.

Source of the values: ChEMBL document CHEMBL1139391, “Synthesis and structure-activity relationship of benzetimide derivatives as human CXCR3 antagonists” (Bioorg Med Chem Lett, 2008).
